In data set [1] the target is AMPK alpha1/beta1/gamma3 (Homo sapiens) (UniProt Q9Y478+Q13131+Q9UGI9). Nature of the data set: Activation of human recombinant AMPK alpha1beta1gamma3. The format is protein-complex assay.
Data set [2] deals with Mus musculus. Nature of the data set: Antidiabetic activity in ob/ob mouse assessed as reduction in blood glucose level at 100 mg/kg, po bid for 5 days in presence of P-gp inhibitor GF120918 relative to control. The format is functional. Set-up: scale not given: the % may be the effect or the level left. The procedure, abridged:
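ob/ob mice receive chronic oral treatment at 100 mg/kg co-administered with the P-gp inhibitor. The blood glucose reduction is assessed against control.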

Data set [3] has as its target AMPK alpha1/beta2/gamma1 (Homo sapiens) (UniProt O43741+P54619+Q13131). Kind of data set: Activation of human recombinant AMPK alpha1beta2gamma1. The format is protein-complex assay.
The nature of data set [4]: Solubility of the compound. The format is physicochemical. A digest of the protocol: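 Solubility is the soluble fraction of the oral formulation (HPMC K100 0.5%/Tween 80 0.1% in pH 7 buffer) made by ball milling from solid powder. The maximum is […].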
Data set [5] deals with AMPK alpha1/beta1/gamma2 (Homo sapiens) (UniProt Q9UGJ0+Q9Y478+Q13131). Nature of the data set: Activation of human recombinant AMPK alpha1beta1gamma2. It is filed as protein-complex assay.
For data set [6], the target named is AMPK alpha2/beta2/gamma3 (Homo sapiens) (UniProt P54646+O43741+Q9UGI9). Nature of the data set: Activation of human recombinant AMPK alpha2beta2gamma3. The format is protein-complex assay.
The target of data set [7] is AMPK alpha2/beta2/gamma1 (Homo sapiens) (UniProt P54646+O43741+P54619). Kind of data set: Activation of human recombinant AMPK alpha2beta2gamma1. The format is protein-complex assay.
The nature of data set [8]: Plasma protein binding in mouse. The format is ADME, cell-free. The settings on record: read-out: PPB (converted).
Data set [9] in a line: Clearance in mouse at 1 mg/kg, iv. It is filed as ADME, organism-based. Particulars: in vivo. Further details: dose 1 mg/kg, route intravenous. The procedure, abridged: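 Mouse iv pharmacokinetics. 1 mg/kg given as a solution in DMSO/hydroxypropyl-β-cyclodextrin 20% in pH 7 buffer (5:95). Blood clearance is determined.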
For data set [10], the target named is AMP-activated protein kinase (AMPK) alpha-1/beta-1/gamma-1 (Homo sapiens) (UniProt P54619+Q9Y478+Q13131). Nature of the data set: Activation of human recombinant AMPK alpha1beta1gamma1 by FRET assay. The format is protein-complex assay. The procedure, abridged: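 Activation of the α1β1γ1 heterotrimer, reported as pEC200 = −log(concentration giving a 2-fold increase in AMPK activity). Values are means of at least 2 independent experiments.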

A short description of data set [11]: AUC in mouse at 5 mg/kg, po. The format is ADME, organism-based, Plasma. Further details: dose 5 mg/kg, route oral. Particulars: blood. The procedure, abridged: (§1)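 Mouse pharmacokinetics. Oral dosing at 5 or 30 mg/kg as a suspension in HPMC K100 0.5%/Tween 80 0.1% in pH 7 buffer. AUC is measured in blood. Bioavailability is taken against an iv dose of 1 mg/kg.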

Data set [12] in a line: Oral bioavailability in mouse at 5 mg/kg. The format is ADME, organism-based. Particulars: in vivo. A digest of the protocol: as §1
Data set [13] is described as follows: Permeability of the compound by PAMPA. The format is ADME. Particulars: read-out: permeability. A digest of the protocol:
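Passive permeability is measured by parallel artificial membrane permeability assay (PAMPA).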

Data set [14] has as its target AMPK alpha2/beta1/gamma1 (Homo sapiens) (UniProt P54646+P54619+Q9Y478). Nature of the data set: Activation of human recombinant AMPK alpha2beta1gamma1. The format is protein-complex assay.
Data set [15] deals with Blood. Nature of the data set: Ratio of AUC in mouse blood in presence of P-gp inhibitor GF120918 to AUC in mouse blood at 5 mg/kg, po. The format is ADME, organism-based. Further details: dose 5 mg/kg, route oral. The settings on record: in vivo. The procedure, abridged:
(§2)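 Mice are dosed orally (5 or 30 mg/kg) as a suspension in HPMC K100 0.5%/Tween 80 0.1% in pH 7 buffer, alone or co-administered with the P-gp inhibitor GF120918 at 30 mg/kg. Mean blood AUC with the inhibitor is compared with AUC without it.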

Data set [16] deals with Mus musculus. Nature of the data set: Antidiabetic activity in ob/ob mouse assessed as reduction in blood glucose level at 10 mg/kg, po bid for 5 days measured 12 hrs after last dose relative to control. The format is functional. Set-up: scale not given: the % may be the effect or the level left. The procedure, abridged: (§3)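 ob/ob mice are gavaged bid for 5 days at 10 or 30 mg/kg without P-gp inhibitor. Blood glucose is measured 12 h after the last gavage and compared with control.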

The test system of data set [17] is Mus musculus. Nature of the data set: Antidiabetic activity in ob/ob mouse assessed as reduction in blood glucose level at 30 mg/kg, po bid for 5 days measured 12 hrs after last dose relative to control. The format is functional. Set-up: scale not given: the % may be the effect or the level left. A digest of the protocol:
as §3

Data set [18] relates to Blood. Nature of the data set: Ratio of AUC in mouse blood in presence of P-gp inhibitor GF120918 to AUC in mouse blood at 30 mg/kg, po. It is filed as ADME, organism-based. Set-up: dose 30 mg/kg, route oral. Particulars: in vivo. The procedure, abridged: as §2
Data set [19] can be described thus: Dissociation constant, pKa of the compound. The format is physicochemical.
Data set [20] in a line: AUC in mouse at 30 mg/kg, po. Set-up: dose 30 mg/kg, route oral. It is filed as ADME, organism-based, Plasma. The settings on record: blood. A digest of the protocol: as §1
Data set [21] is described as follows: Oral bioavailability in mouse at 30 mg/kg. It is filed as ADME, organism-based. The settings on record: in vivo. A digest of the protocol: as §1

Values after ≈ are worked out from the molar mass of the structure shown. Active and inactive are the calls of the source. The calls are words filed in the database; no cut-off is given here. Bounds are passed on as bounds.

Sequence of AMPK alpha2/beta2/gamma1 (Homo sapiens) (O43741 whole entry, looked up): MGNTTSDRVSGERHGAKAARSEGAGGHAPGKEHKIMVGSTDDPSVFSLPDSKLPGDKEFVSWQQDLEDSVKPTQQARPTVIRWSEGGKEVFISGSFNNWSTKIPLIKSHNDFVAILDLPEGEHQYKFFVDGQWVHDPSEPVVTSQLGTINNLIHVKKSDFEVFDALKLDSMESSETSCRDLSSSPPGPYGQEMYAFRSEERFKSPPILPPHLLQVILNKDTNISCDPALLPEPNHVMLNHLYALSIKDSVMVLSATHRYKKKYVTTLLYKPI
Sequence of AMPK alpha2/beta2/gamma1 (Homo sapiens) (P54619 whole entry, looked up): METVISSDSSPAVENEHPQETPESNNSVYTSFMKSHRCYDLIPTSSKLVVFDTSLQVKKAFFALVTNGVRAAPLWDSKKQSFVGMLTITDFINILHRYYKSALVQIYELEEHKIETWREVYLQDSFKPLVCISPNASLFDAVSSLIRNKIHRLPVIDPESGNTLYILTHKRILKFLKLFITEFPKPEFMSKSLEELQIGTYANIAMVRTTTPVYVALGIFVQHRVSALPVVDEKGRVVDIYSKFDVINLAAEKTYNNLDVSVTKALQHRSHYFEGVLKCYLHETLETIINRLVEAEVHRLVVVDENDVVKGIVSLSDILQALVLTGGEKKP
Sequence of AMPK alpha2/beta2/gamma1 (Homo sapiens) (P54646 whole entry, looked up): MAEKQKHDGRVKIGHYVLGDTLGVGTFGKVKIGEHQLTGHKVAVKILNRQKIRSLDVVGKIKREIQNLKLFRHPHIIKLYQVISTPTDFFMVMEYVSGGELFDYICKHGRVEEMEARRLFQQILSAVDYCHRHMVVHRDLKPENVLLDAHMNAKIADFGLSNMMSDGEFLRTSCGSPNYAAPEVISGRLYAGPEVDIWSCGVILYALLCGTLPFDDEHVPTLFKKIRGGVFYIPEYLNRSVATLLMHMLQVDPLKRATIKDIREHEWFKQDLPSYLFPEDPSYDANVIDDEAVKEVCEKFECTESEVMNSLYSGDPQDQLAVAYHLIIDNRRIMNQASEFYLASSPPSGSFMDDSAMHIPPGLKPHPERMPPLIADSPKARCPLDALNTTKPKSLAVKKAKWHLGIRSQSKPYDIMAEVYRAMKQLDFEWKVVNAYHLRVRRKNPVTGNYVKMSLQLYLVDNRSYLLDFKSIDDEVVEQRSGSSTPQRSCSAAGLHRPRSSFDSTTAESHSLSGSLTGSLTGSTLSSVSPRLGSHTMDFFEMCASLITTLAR
Sequence of AMP-activated protein kinase (AMPK) alpha-1/beta-1/gamma-1 (Homo sapiens) (P54619 whole entry): as the sequence (P54619 whole entry, looked up) above
Sequence of AMP-activated protein kinase (AMPK) alpha-1/beta-1/gamma-1 (Homo sapiens) (Q13131 whole entry partner): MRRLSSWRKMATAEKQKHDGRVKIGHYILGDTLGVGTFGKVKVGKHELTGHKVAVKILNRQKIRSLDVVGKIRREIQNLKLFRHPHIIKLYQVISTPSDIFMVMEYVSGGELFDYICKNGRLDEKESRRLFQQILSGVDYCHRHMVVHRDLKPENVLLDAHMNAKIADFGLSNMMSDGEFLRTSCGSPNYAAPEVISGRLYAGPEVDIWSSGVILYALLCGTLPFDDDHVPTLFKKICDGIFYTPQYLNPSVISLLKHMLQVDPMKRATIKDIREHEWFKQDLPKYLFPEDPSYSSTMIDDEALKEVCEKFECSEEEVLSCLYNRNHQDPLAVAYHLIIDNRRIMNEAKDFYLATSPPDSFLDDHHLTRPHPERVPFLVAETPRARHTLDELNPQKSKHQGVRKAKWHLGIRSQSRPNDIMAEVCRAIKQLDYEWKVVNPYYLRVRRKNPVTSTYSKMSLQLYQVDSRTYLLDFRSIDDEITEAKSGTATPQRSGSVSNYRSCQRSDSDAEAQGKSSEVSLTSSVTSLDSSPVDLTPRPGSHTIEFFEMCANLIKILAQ
Sequence of AMP-activated protein kinase (AMPK) alpha-1/beta-1/gamma-1 (Homo sapiens) (Q9Y478 2-270 partner limits assumed): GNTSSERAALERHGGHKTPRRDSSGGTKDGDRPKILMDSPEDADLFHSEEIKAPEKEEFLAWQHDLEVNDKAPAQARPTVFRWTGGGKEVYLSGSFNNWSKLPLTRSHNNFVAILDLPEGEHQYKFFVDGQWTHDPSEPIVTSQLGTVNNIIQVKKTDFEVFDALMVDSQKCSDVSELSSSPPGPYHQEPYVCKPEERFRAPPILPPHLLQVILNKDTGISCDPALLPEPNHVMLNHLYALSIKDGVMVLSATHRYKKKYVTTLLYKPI
Sequence of AMPK alpha2/beta2/gamma3 (Homo sapiens) (O43741 whole entry, looked up): as the sequence (O43741 whole entry, looked up) above
Sequence of AMPK alpha2/beta2/gamma3 (Homo sapiens) (P54646 whole entry, looked up): as the sequence (P54646 whole entry, looked up) above
Sequence of AMPK alpha2/beta2/gamma3 (Homo sapiens) (Q9UGI9 whole entry, looked up): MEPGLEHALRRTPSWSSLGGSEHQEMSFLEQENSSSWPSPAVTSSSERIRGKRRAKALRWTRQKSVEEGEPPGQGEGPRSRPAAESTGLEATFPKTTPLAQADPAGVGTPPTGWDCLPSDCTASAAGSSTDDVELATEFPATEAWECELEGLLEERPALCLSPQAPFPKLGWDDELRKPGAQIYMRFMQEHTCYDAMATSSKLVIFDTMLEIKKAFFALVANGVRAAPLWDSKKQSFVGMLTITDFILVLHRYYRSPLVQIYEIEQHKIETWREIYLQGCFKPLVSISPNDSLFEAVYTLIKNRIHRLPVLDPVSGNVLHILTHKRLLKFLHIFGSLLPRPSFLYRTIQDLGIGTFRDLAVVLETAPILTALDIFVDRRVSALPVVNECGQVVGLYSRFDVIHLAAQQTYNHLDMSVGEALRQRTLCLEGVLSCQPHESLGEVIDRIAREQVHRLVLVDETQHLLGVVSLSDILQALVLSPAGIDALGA
Sequence of AMPK alpha1/beta2/gamma1 (Homo sapiens) (O43741 whole entry, looked up): as the sequence (O43741 whole entry, looked up) above
Sequence of AMPK alpha1/beta2/gamma1 (Homo sapiens) (P54619 whole entry, looked up): as the sequence (P54619 whole entry, looked up) above
Sequence of AMPK alpha1/beta2/gamma1 (Homo sapiens) (Q13131 whole entry, looked up): as the sequence (Q13131 whole entry partner) above
Sequence of AMPK alpha1/beta1/gamma3 (Homo sapiens) (Q13131 whole entry partner): as above
Sequence of AMPK alpha1/beta1/gamma3 (Homo sapiens) (Q9UGI9 whole entry partner): as the sequence (Q9UGI9 whole entry, looked up) above
Sequence of AMPK alpha1/beta1/gamma3 (Homo sapiens) (Q9Y478 2-270 limits assumed): as the sequence (Q9Y478 2-270 partner limits assumed) above
Sequence of AMPK alpha1/beta1/gamma2 (Homo sapiens) (Q13131 whole entry partner): as the sequence (Q13131 whole entry partner) above
Sequence of AMPK alpha1/beta1/gamma2 (Homo sapiens) (Q9UGJ0 whole entry): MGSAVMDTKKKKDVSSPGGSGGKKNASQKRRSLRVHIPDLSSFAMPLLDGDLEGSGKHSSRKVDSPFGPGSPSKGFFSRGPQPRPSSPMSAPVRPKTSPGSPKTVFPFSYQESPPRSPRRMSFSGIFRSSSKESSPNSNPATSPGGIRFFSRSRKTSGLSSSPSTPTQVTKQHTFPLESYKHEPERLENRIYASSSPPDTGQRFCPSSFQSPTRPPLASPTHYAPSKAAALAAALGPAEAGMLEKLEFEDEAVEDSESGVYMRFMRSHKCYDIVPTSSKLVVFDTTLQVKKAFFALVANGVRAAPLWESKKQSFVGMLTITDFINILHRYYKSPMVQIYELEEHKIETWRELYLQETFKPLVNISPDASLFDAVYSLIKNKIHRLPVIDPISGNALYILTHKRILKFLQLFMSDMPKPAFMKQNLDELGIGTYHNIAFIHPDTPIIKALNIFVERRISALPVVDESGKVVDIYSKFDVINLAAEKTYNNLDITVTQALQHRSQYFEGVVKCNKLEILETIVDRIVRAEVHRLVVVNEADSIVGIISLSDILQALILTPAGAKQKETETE
Sequence of AMPK alpha1/beta1/gamma2 (Homo sapiens) (Q9Y478 2-270 partner limits assumed): as the sequence (Q9Y478 2-270 partner limits assumed) above
Sequence of AMPK alpha2/beta1/gamma1 (Homo sapiens) (P54619 whole entry partner): as the sequence (P54619 whole entry, looked up) above
Sequence of AMPK alpha2/beta1/gamma1 (Homo sapiens) (P54646 whole entry): as the sequence (P54646 whole entry, looked up) above
Sequence of AMPK alpha2/beta1/gamma1 (Homo sapiens) (Q9Y478 2-270 partner limits assumed): as the sequence (Q9Y478 2-270 partner limits assumed) above

On to `COc1cccc(-c2ccc(-n3c(Cl)cc4[nH]c(=O)c(C#N)c(O)c43)cc2)c1O`, for which the outcome in data set [1], in data set [3], in data set [5] and in data set [14] was Active. For the same molecule, the Activity with Mus musculus [2] came out at 18%. The molecule also displayed a solubility in [4] of 42.5 µg/mL (≈ 104 µM). In addition, the figures for the pEC200 in data set [6], in data set [7] and in data set [10] were 7.3, 7.3 and 9.2, respectively. Also, the fraction unbound in data set [8] is less than 0.001. In addition, the clearance in data set [9] was 3 mL/min/kg. Besides, in data set [11], the area under the curve (AUC) came to 892 ng·h/mL. This molecule also returned a bioavailability in data set [12] of 3%. The Papp in data set [13] is less than 0.3 ×10⁻⁶ cm/s. Besides, the “Ratio AUC” value with Blood [15] worked out at 10.
In the case of `COc1cccc(-c2ccc(-n3c(Cl)cc4[nH]c(=O)c(-c5ccccc5)c(O)c43)cc2)c1O`, the solubility in data set [4] amounted to 25 µg/mL (≈ 54.5 µM). In addition, the Activity in the data set with Mus musculus [16] is 13%; with Mus musculus [17] it was 17%. Besides, the outcome in data set [7] was Active. The fraction unbound in data set [8] is less than 0.001. Also, in [9], the clearance is 0.3 mL/min/kg. For the same molecule, in the data set on Blood [18], the “Ratio AUC” value was found to be 2. Also, the pEC200 in data set [10] was 7.6. The AUC in [11] turned out to be 41300 ng·h/mL. This molecule also displayed a bioavailability in [12] of 15%. In addition, the Papp in [13] was determined as 11 ×10⁻⁶ cm/s.
In turn, `COc1cccc(-c2ccc(-n3ccc4[nH]c(=O)c(C#N)c(O)c43)cc2)c1O` returned a solubility in [4] of 500 µg/mL (≈ 1340 µM). Moreover, in data set [8], the fraction unbound was 0.007. In addition, the clearance in [9] is 2.4 mL/min/kg. Besides, in data set [10], the pEC200 was 8. In [11], this molecule came in with an AUC of 70 ng·h/mL. The bioavailability in [12] is less than 1%. In data set [13], the Papp was less than 0.04 ×10⁻⁶ cm/s.
Take `Cc1ccc(-c2ccc(-n3c(Cl)cc4[nH]c(=O)c(C#N)c(O)c43)cc2)cc1`: the pEC200 in data set [3] is less than 4.5; in data set [6], 5.5; in [7], 5.5; in data set [10], 7.5. For the same molecule, the solubility in [4] turned out to be 129 µg/mL (≈ 343 µM). Moreover, the fraction unbound in data set [8] is less than 0.001. This molecule also had a clearance in data set [9] of 0.7 mL/min/kg. The exposure (AUC) in data set [11] came to 17000 ng·h/mL. This molecule also registered a bioavailability in data set [12] of 14%. In addition, in data set [13], the Papp stood at 0.48 ×10⁻⁶ cm/s.
With `COc1cccc(-c2ccc(-n3c(Cl)cc4[nH]c(=O)c(-c5cccc(C(=O)O)c5)c(O)c43)cc2)c1O`, the solubility in data set [4] came to 325 µg/mL (≈ 646 µM). For the same molecule, in [8], the fraction unbound is less than 0.001. This molecule had a clearance in data set [9] of 1 mL/min/kg. In addition, the pEC200 in data set [10] is 8.7. Moreover, the AUC in data set [11] was found to be 403 ng·h/mL. This molecule registered a bioavailability in [12] of 0.5%. In data set [13], the Papp was less than 0.06 ×10⁻⁶ cm/s.
For `COc1cccc(-c2ccc(-n3ccc4[nH]c(=O)c(C#N)c(O)c43)cc2)c1`, in data set [10], the pEC200 was determined as 5.3.
Turning to `N#Cc1c(O)c2c(cc(Cl)n2-c2ccc(-c3ccsc3)cc2)[nH]c1=O`, in the data set with Mus musculus [2], the Activity amounted to 17%. This molecule registered a solubility in data set [4] of 186 µg/mL (≈ 506 µM). Besides, the result in data set [7] was Active. Moreover, the fraction unbound in data set [8] is less than 0.001. Besides, the clearance in data set [9] was determined as 0.9 mL/min/kg. Also, the pEC200 in data set [10] came out at 8.1. This molecule also registered an AUC in data set [11] of 19500 ng·h/mL. This molecule also gave a bioavailability in data set [12] of 21%. The molecule further yielded a pKa in data set [19] of less than 2. In addition, the Papp in [13] is less than 0.07 ×10⁻⁶ cm/s.
In data set [4], `CCc1ccc(-n2c(Cl)cc3[nH]c(=O)c(-c4ccccc4)c(O)c32)cc1` gave a solubility of 20 µg/mL (≈ 54.8 µM). For the same molecule, the fraction unbound in data set [8] is 0.002. The clearance in [9] was 12 mL/min/kg. Besides, the pEC200 in data set [10] was found to be 6.3. The molecule also yielded an area under the curve (AUC) in [11] of 3410 ng·h/mL. The molecule also came in with a bioavailability in data set [12] of 50%. In addition, in data set [19], the pKa worked out at 6. Further, the Papp in data set [13] worked out at 15 ×10⁻⁶ cm/s.
On to `N#Cc1c(O)c2c(-c3ccc(-c4ccccc4O)cc3)csc2[nH]c1=O`, for which the solubility in [4] turned out to be 500 µg/mL (≈ 1390 µM). Moreover, the fraction unbound in data set [8] is 0.013. In data set [9], this molecule showed a clearance of 24 mL/min/kg. In [10], the pEC200 came out at 8.5. Also, the exposure (AUC) in [11] was determined as 80 ng·h/mL. This molecule gave a bioavailability in data set [12] of 2%. Moreover, the Papp in data set [13] is less than 0.3 ×10⁻⁶ cm/s.
As to `COc1ccc(-c2ccc(-n3ccc4[nH]c(=O)c(C#N)c(O)c43)cc2)cc1`, the solubility in data set [4] worked out at 59 µg/mL (≈ 165 µM). The pEC200 in data set [10] came to 6.8. Also, the Papp in data set [13] was less than 0.08 ×10⁻⁶ cm/s.
Turning to `COc1ccccc1-c1ccc(-n2ccc3[nH]c(=O)c(C#N)c(O)c32)cc1`, in [10], the pEC200 is 5.5.
The molecule `N#Cc1c(O)c2c(ccn2-c2ccc(-c3ccccc3O)cc2)[nH]c1=O` had an area under the curve (AUC) in data set [20] of 1490 ng·h/mL. The molecule further came in with a clearance in data set [9] of 34 mL/min/kg. The same molecule returned a bioavailability in data set [21] of 10%. Moreover, the pEC200 in data set [10] is 7.8.

These data come from ChEMBL document CHEMBL2406937, “Discovery of Pyridones As Oral AMPK Direct Activators” (ACS Med Chem Lett, 2013).
